Experimental data from paper PMC6525014 (Journal of labelled compounds & radiopharmaceuticals, 2019).

How the values were obtained:
[1] = Metabolic stability in pooled human liver microsomes; assay type: in vitro ADME; settings: for half-life at 1 μM: human, pooled human liver microsomes, pH 7.4
Summary of the method: (§1)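 Pooled liver microsomes (CD-1 mouse, SD rat or human) at 0.5 mg/mL, with 1 μM test compound, 1.7 mM β-NADPH and 3.3 mM MgCl2 in 0.1 M phosphate pH 7.4, 37°C, DMSO <0.1% final. Samples at 0, 5, 10, 15, 30, 45, 60 min were quenched in cold acetonitrile with internal standard. Parent remaining measured by negative-ion MRM LC–MS/MS. t1/2 from ln(remaining) versus time. Controls: no-NADPH, verapamil.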

[2] = Metabolic stability in pooled CD-1 mouse liver microsomes; assay type: in vitro ADME; settings: for half-life at 1 μM: CD-1, mouse, pooled mouse liver microsomes, pH 7.4
Summary of the method: as §1

[3] = Metabolic stability in pooled SD rat liver microsomes; assay type: in vitro ADME; settings: for half-life at 1 μM: SD, rat, pooled rat liver microsomes, pH 7.4
Summary of the method: as §1

[4] = test system: obese mice; settings: earlier work of the authors; cited from earlier work

Compound: CC(C)c1ccc2oc3nc(N)c(C(=O)O)cc3c(=O)c2c1 [Compound 1, amlexanox]
- more unmetabolized amlexanox remaining compared to d2-amlexanox ([1]; human liver microsomes, after 60 min): about 8%
- half-life at 1 μM [1]: > 1 h
- half-life at 1 μM [2]: > 1 h
- more unmetabolized amlexanox remaining compared to d2-amlexanox ([2]; mice liver microsomes, after 60 min): about 8%
- half-life at 1 μM [3]: > 1 h
- effects in obese mice [4]: weight loss in obese mice, improved insulin sensitivity, and reduced hepatic steatosis and inflammation

Compound: [2H]CC([2H])(C)c1ccc2oc3nc(N)c(C(=O)O)cc3c(=O)c2c1 (stereo not shown) [Compound 5, 2-Amino-5-oxo-7-(propan-2-yl-1,2-d2)-5H-chromeno[2,3-b]pyridine-3-carboxylic acid]
- half-life at 1 μM [1]: > 1 h
- half-life at 1 μM [2]: > 1 h
- half-life at 1 μM [3]: > 1 h
- stability relative to amlexanox ([3]; rat liver microsomes): more stable than amlexanox (1)
